Here are results for one compound from ChEMBL document CHEMBL4177753, “Structural Modification of Natural Product Ganomycin I Leading to Discovery of a α-Glucosidase and HMG-CoA Reductase Dual Inhibitor Improving Obesity and Metabolic Dysfunction in Vivo” (J Med Chem, 2018).

Each structure is given as a SMILES string. Activity calls are given as the source filed them. The calls are words filed in the database; no cut-off is given here.

For data set [1], the system named is Mus musculus. Kind of data set: Hypoglycemic activity in ob/ob mouse assessed as decrease in blood glucose AUC at 0.3 to 3 mg/kg administered daily via oral gavage for 27 days by ITT. Type of data set: functional, organism-based. The method, boiled down: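 Male ob/ob or high-fat-diet C57BL/6J mice dosed daily by gavage at 0.3–3.0 mg/kg. OGTT: glucose 2 g/kg orally after overnight fast. ITT: insulin 0.6 U/kg i.p. after 4 h fast. Glucometer readings at 0, 40, 80 and 120 min; AUC computed from the curves.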

Data set [2] in a line: Half life in Sprague-Dawley rat at 2 mg/kg, po. It counts as ADME, organism-based. To be noted: in vivo. In short, it runs like this:
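Male Sprague-Dawley rats (n = 6, 0.21–0.23 kg), single oral dose 2.0 mg/kg. Orbital blood sampled 0–16 h into heparinized tubes. Plasma was protein-precipitated with methanol, with internal standard added. Quantified by UPLC-ESI(+)-QTOF-MS in SIM mode on a C18 column with a methanol/0.3% formic acid water gradient. Linear range 0.54–107 ng/ml.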

The test system of data set [3] is Mus musculus. The data set is described as follows: Hypolipidemic activity in ob/ob mouse assessed as decrease in liver free fatty acid levels at 0.3 to 3 mg/kg administered daily via oral gavage for 31 days. It counts as functional, organism-based.
In data set [4] the test system is Mus musculus. Kind of data set: In vivo inhibition of alpha-glucosidase activity in ob/ob mouse assessed as reduction of blood glucose AUC at 0.3 to 3 mg/kg administered daily via oral gavage for 30 days by OSTT. Type of data set: functional, organism-based. The method, boiled down: (§1)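 Male ob/ob mice given 0.3–3.0 mg/kg daily by gavage; after overnight fast, sucrose (OSTT) or maltose (OMTT) 4.0 g/kg given orally; blood glucose by glucose meter at 0, 40, 80 and 120 min; AUC calculated from the time course.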

Data set [5] has as its system Mus musculus. The data set is described as follows: Reduction of liver TNF-alpha levels in ob/ob mouse at 3 mg/kg administered daily via oral gavage for 31 days by DAPI staining/immunofluorescence-based confocal microscopic method. Type of data set: functional, organism-based. The method, boiled down:
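Liver from ob/ob mice dosed at 3.0 mg/kg by gavage; tissue methanol-fixed, blocked in PBS with 5% BSA, stained with anti-TNFα (1:200) and Alexa Fluor 610 secondary (1:250), nuclei with DAPI; confocal imaging, per-cell TNFα expression quantified.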

Data set [6] concerns Mus musculus. Kind of data set: Hypolipidemic activity in antibiotic-treated ob/ob mouse assessed as decrease in hepatic triglycerides levels at 3 mg/kg administered daily via oral gavage for 3 weeks. Type of data set: functional, organism-based. In short, it runs like this: (§2)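 Male ob/ob mice pretreated three weeks with ampicillin (1 g/L), vancomycin, neomycin, gentamycin and erythromycin. Groups of n = 8 given 3.0 mg/kg/day orally in soybean vehicle versus vehicle. Plasma and hepatic lipids, fasting glucose, OGTT (glucose 2 g/kg after overnight fast) and HbA1c measured.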

Data set [7] addresses T1, 3-hydroxy-3-methylglutaryl-coenzyme A reductase (Sus scrofa) (UniProt Q1W675).
T1 sequence (whole entry): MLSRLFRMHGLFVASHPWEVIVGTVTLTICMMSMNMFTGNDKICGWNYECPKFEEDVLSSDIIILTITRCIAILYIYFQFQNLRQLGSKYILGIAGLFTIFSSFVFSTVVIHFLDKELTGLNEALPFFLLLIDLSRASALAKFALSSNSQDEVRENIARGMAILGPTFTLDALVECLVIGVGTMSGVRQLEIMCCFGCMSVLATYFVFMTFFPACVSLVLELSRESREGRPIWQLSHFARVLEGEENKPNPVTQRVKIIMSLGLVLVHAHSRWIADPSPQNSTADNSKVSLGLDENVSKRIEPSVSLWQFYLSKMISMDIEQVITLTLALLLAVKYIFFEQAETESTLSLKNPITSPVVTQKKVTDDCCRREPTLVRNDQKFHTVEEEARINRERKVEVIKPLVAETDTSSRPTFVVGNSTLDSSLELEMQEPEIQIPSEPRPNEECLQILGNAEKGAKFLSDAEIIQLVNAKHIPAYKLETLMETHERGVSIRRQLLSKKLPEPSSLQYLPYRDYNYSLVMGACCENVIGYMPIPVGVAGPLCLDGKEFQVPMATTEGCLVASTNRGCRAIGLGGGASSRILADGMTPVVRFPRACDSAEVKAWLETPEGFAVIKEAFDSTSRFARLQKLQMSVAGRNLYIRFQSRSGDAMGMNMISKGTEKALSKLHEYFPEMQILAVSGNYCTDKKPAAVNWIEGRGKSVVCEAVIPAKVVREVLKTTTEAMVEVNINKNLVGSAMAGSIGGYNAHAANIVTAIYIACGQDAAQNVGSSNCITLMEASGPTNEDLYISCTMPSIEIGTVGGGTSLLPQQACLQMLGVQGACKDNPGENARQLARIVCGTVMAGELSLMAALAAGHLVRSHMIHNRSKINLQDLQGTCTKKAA
The data set is described as follows: (§3) Inhibition of pig liver microsomal HMG-CoA reductase by colorimetric method. The method, boiled down: (§4)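 Pig liver microsomal HMG-CoA reductase; compounds tested at several concentrations, each in triplicate; control uses phosphate buffer instead of compound, blank uses buffer instead of enzyme. Absorbance read at 405 nm; % inhibition from blank-corrected OD of test versus control; IC50 fitted from the inhibition-concentration series.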

Data set [8] has as its target T2, 3-hydroxy-3-methylglutaryl-coenzyme A reductase (Sus scrofa, UniProt Q1W675).
T2 sequence (Q1W675 whole entry): T1 sequence (whole entry)
The data set is described as §3. In short, it runs like this:
as §4

A further data set concerns Neisseria. The data set is described as follows: Decrease in Neisseri levels in cecum of ob/ob mouse at 3 mg/kg administered daily via oral gavage for 31 days by 16S rRNA gene high-throughput sequencing method. It counts as functional, organism-based. In short, it runs like this: (§5)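 Male ob/ob mice dosed daily by gavage at 1.0 or 3.0 mg/kg, compared with vehicle group. DNA extracted from about 150 mg caecum contents. 16S rRNA V3–V4 region amplified and sequenced on Illumina HiSeq PE250. Community compared by NMDS/MRPP; discriminant taxa identified by LEfSe.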

Data set [9] deals with Mus musculus. Kind of data set: Hypolipidemic activity in ob/ob mouse assessed as decrease in hepatocyte ballooning at 3 mg/kg administered daily via oral gavage for 31 days by oil red O staining-based microscopic method. Type of data set: functional, organism-based. The method, boiled down: (§6)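 Male ob/ob mice dosed by gavage (soybean vehicle); liver and abdominal white adipose tissue fixed in 10% formaldehyde-PBS pH 7.4, paraffin-embedded, sectioned, stained with H&E, Oil Red O or sirius red, and examined by light microscopy.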

In data set [10] the test system is Mus musculus. The data set is described as follows: Hypoglycemic activity in antibiotic-treated ob/ob mouse assessed as decrease in fasting blood glucose levels at 3 mg/kg administered daily via oral gavage for 3 weeks. Type of data set: functional, organism-based. The method, boiled down:
as §2

Data set [11] deals with Mus musculus. The data set is described as follows: Hypoglycemic activity in C57BL/6J DIO mouse assessed as increase in insulin sensitive index at 0.3 to 3 mg/kg administered daily via oral gavage for 5 weeks. Type of data set: functional, organism-based. In short, it runs like this: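 Male high-fat-diet C57BL/6J mice, daily gavage at 0.3–3.0 mg/kg for 5 weeks. ISI calculated as […].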

For data set [12], the system named is Mus musculus. Kind of data set: Hypolipidemic activity in ob/ob mouse assessed as decrease in size of adipocytes in white adipose tissue at 3 mg/kg administered daily via oral gavage for 31 days by hematoxylin-eosin staining-based microscopic method. Type of data set: functional, organism-based. In short, it runs like this: as §6
Data set [13] deals with Mus musculus. Kind of data set: In vivo inhibition of alpha-glucosidase activity in ob/ob mouse assessed as reduction of blood glucose AUC at 0.3 to 3 mg/kg administered daily via oral gavage for 32 days by OMTT. Type of data set: functional, organism-based. In short, it runs like this:
as §1

For a further data set, the system named is Gammaproteobacteria. The data set is described as follows: Decrease in Gammaproteobacteria levels in cecum of ob/ob mouse at 1 to 3 mg/kg administered daily via oral gavage for 31 days by 16S rRNA gene high-throughput sequencing method. Type of data set: functional, organism-based. The method, boiled down: as §5

On to `CC(C)=CCC/C(C)=C/CCC1=C[C@H](c2ccc(C(C)(C)C)cc2)OC1=O`, for which the outcome in the data set with Mus musculus [1], in the data set on Mus musculus [3], with Mus musculus [5], in the data set with Neisseria, with Mus musculus [9] and in the data set on Mus musculus [11] was Active. Also, the result with Mus musculus [12] and with Gammaproteobacteria was Active. In [2], the half-life was 1.8 h. The inhibition entry in the data set with Mus musculus [4] and with Mus musculus [13] was “Active” each time. The result in the data set with Mus musculus [6] and in the data set on Mus musculus [10] was inactive. For the same compound, the inhibition result in data set [7] is “Dose-dependent effect”. 5.82 µM corresponded to half-maximal inhibition in data set [8] (IC50).
